These results are taken from ChEMBL document CHEMBL1124439, “Computer-assisted design and synthesis of novel aldose reductase inhibitors” (J Med Chem, 1989).

Molecules are shown by their SMILES. Calls of active or inactive are those of the source. The rule behind the calls is not given here.

Experiment [1] concerns the target T1, Aldo-keto reductase family 1 member B1 (Rattus norvegicus, UniProt P07943). The experiment in a line: Inhibition of aldose reductase (or polyol accumulation) in isolated rat sciatic nerve by compound at 10e-5 M concentration. Format: tissue-based. The essentials: (§1)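 Isolated rat sciatic nerve incubated in vitro with compound, with polyol accumulation as read-out. Percent inhibition of polyol accumulation recorded at 1 × 10⁻⁵ M.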

The test system of experiment [2] is Rattus norvegicus. The experiment in a line: Inhibition of galactitol accumulation in sciatic nerve of rats, by 159 mg/kg of compound; NS means Not Significant. Format: functional, organism-based. Details: dose 159 mg/kg. A digest of the protocol: (§2)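 Rats were fed 20% galactose chow for 4 days with drug, at the dose given in mg/kg. Galactitol was measured in lens and sciatic nerve, and percent inhibition was calculated against galactosemic control rats.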

Experiment [3] relates to Rattus norvegicus. The experiment in a line: Inhibition of galactitol accumulation in lens of rats, by 159 mg/kg of compound; NS means Not Significant. Type of experiment: functional, organism-based. Details: dose 159 mg/kg. Conditions: Lens of camera-type eye. A digest of the protocol: as §2
The target in experiment [4] is T1, Aldo-keto reductase family 1 member B1. Nature of the experiment: Inhibition of aldose reductase (or polyol accumulation) in isolated rat sciatic nerve by compound at 10E-5 M concentration; IA means Not Active. Format: tissue-based. A digest of the protocol:
as §1

The target in experiment [5] is Aldo-keto reductase family 1 member B1 (Bos taurus, UniProt P16116). The experiment in a line: In vitro inhibition of bovine lens aldose reductase.
Experiment [6] has as its target T1, Aldo-keto reductase family 1 member B1. The experiment in a line: Inhibition of aldose reductase (or polyol accumulation) in isolated rat sciatic nerve by compound at (10E-5) M concentration. Type of experiment: tissue-based. A digest of the protocol:
as §1

In experiment [7] the test system is Rattus norvegicus. The experiment in a line: Inhibition of galactitol accumulation in lens of rats, by 76 mg/kg of compound; NS=Not significant. Type of experiment: functional, organism-based. Also on record: dose 76 mg/kg. Conditions: Lens of camera-type eye. A digest of the protocol:
as §2

`COc1ccc2c(C(=S)N(C)CC(=O)O)cccc2c1C(F)(F)F` [TOLRESTAT] had an IC50 in experiment [1] of 540 nM.

Take `CN(CC(=O)O)C(=S)c1cccc2ccccc12`: the inhibition entry in experiment [2] and in experiment [3] was “inactive” each time. Besides, the IC50 result in experiment [4] was “Not Active”; in experiment [5], 730 nM.

For `CC1=C(CC(=O)O)c2cccc3cccc(c23)C1=O`, the IC50 amounted to 2500 nM in experiment [6] and 240 nM in experiment [5]. Also, the inhibition entry in experiment [7] is “inactive”.

For orientation: IC50 means the concentration at which inhibition is half-maximal. Low readings indicate inhibition by little substance, high ones a need for much substance.
